Data set [1] can be described thus: Selectivity index, ratio of CC50 for human Huh7.5 cells to EC50 for HCV genotype 2a JFH-1 infected in human Huh7.5 cells. It is filed as toxicity, cell-based. The conditions noted are these: read-out: Ratio CC50/EC50. A digest of the protocol: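 This is the CC50/EC50 ratio. CC50 came from MTT viability of mock-infected Huh7.5 cells. EC50 came from Renilla luciferase in Huh7.5 cells infected with JFH1-Luc (MOI 0.004) and read 3 days post-infection, with 3-fold serial compound dilutions. Both were run in parallel, in triplicate.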

Data set [2] in a line: Antiviral activity against recombinant HCV genotype 2a JFH-1 infected in human Huh7.5 cells after 3 days by renilla luciferase reporter gene assay. Format: functional, cell-based, Hepatitis C virus subtype 2a. The conditions noted are these: Hepatitis C virus, JFH-1, Huh7.5, 72 h. A digest of the protocol:
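Huh7.5 cells in DMEM with 10% FBS were infected with JFH1-Luc reporter virus at MOI 0.004 for 5 h at 37 °C while exposed to 3-fold serial dilutions of compound. On day 3 post-infection, the cells were lysed and Renilla luciferase activity was read. EC50 was calculated from the signal. Run in triplicate.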
(In a reporter assay the amount or activity of a reporter protein is the signal.)

The nature of data set [3]: Cytotoxicity against human Huh7.5 cells assessed as reduction in cell viability after 3 days by MTT assay. Format: cell-based. The conditions noted are these: time 3 day. In a few lines: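 Huh7.5 cells were mock-infected and then treated with increasing concentrations of compound (3-fold serial dilutions), in parallel with the antiviral plates. Viability was measured by MTT assay and CC50 was derived. Run in triplicate.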
A general note: Formazan colour is commonly taken as a measure of viable cells.

In data set [4] the target is Peptidyl-prolyl cis-trans isomerase A (Homo sapiens, UniProt P62937). The data set is described as follows: Binding affinity to Cyclophilin A (unknown origin) by surface plasmon resonance analysis. A digest of the protocol: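 SPR was used. CypA was immobilized by EDC/NHS activation, diluted in 10 mM sodium acetate pH 6.0, then quenched with 1 M ethanolamine pH 8.5. A protein-free reference channel was used. Running buffer was PBS with 5% DMSO at 30 µL/min, with 3 min association and 4 min dissociation. Regeneration used 50 mM NaOH. KD came from kinetic fitting.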
Chain of Peptidyl-prolyl cis-trans isomerase A (P62937 whole entry): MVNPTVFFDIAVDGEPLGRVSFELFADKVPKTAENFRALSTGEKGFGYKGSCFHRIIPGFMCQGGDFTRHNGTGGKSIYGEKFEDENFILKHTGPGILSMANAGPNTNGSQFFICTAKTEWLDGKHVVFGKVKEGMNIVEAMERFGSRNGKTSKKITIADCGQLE
(In general: Surface plasmon resonance follows binding to a sensor surface in real time, without labels.)

As to `COc1cc(C(C(=O)NC2CCCCC2)N(C(=O)c2cc3ccccc3[nH]2)c2ccc(C(C)C)cc2)cc(OC)c1OC` (centres undefined), the selectivity ratio in data set [1] was determined as 9.7. Further, the EC50 in data set [2] came to 2 µM. Also, the CC50 at 72 h in data set [3] amounted to 19.4 µM.

`COc1ccc(N(C(=O)Cc2c[nH]c3ccccc23)C(C(=O)NC2CCCCC2)c2cc(OC)c(OC)c(OC)c2)cc1OC` (centres undefined): in data set [1], the selectivity ratio was determined as 5.5. Also, in data set [2], the EC50 is 10.2 µM. For the same compound, the CC50 at 72 h in data set [3] was 56.7 µM.

On to `COc1ccc(C(C(=O)NC2CCCCC2)N(C(=O)Cc2c[nH]c3ccccc23)c2ccc(C(C)C)cc2)c(OC)c1OC` (centres undefined), for which, in data set [2], the EC50 was above 5.9 µM. For the same compound, the CC50 at 72 h in data set [3] worked out at 5.9 µM.

Turning to `NC(=O)c1ncn([C@@H]2O[C@H](CO)[C@@H](O)[C@H]2O)n1` [RIBAVIRIN], in data set [1], the selectivity ratio is above 6.1. Besides, the EC50 in data set [2] is above 100 µM. Besides, the CC50 at 72 h in data set [3] was 16.3 µM.

For the compound `COc1ccc(C(C(=O)NC2CCCCC2)N(C(=O)Cc2c[nH]c3ccccc23)c2ccc(Br)cc2)c(OC)c1OC` (centres undefined), the EC50 in data set [2] is above 7.2 µM. Besides, the CC50 at 72 h in data set [3] was 7.2 µM.

With `COc1ccc(C(C(=O)NC2CCCCC2)N(C(=O)Cc2c[nH]c3ccccc23)c2ccc(C(C)C)cc2)cc1OC` (centres undefined), the selectivity ratio in data set [1] is 3.5. Further, the EC50 in data set [2] worked out at 2 µM. For the same compound, in data set [3], the CC50 at 72 h came to 6.9 µM.

On to `COc1ccc(N(C(=O)Cc2c[nH]c3ccccc23)C(C(=O)NC2CCCCC2)c2ccc(OC)c(OC)c2)cc1` (centres undefined), for which the selectivity ratio in data set [1] turned out to be 8.6. In addition, the EC50 in data set [2] stood at 3.8 µM. Further, the CC50 at 72 h in data set [3] is 32.7 µM.

Consider `COc1ccc(C(C(=O)NC2CCCCC2)N(CC(OC)OC)C(=O)Cc2c[nH]c3ccccc23)cc1OC` (centres undefined), for which the EC50 in data set [2] was above 54.5 µM. Also, the CC50 at 72 h in data set [3] worked out at 54.5 µM.

For the compound `COc1cc(C(C(=O)NC(C)(C)C)N(C(=O)Cc2c[nH]c3ccccc23)c2ccc(C(C)C)cc2)cc(OC)c1OC` (centres undefined), in data set [1], the selectivity ratio is 2.3. Further, the EC50 in data set [2] was determined as 6.3 µM. In addition, the CC50 at 72 h in data set [3] came to 13.9 µM.

`COc1ccc(N(C(=O)Cc2c[nH]c3ccccc23)C(C(=O)NC2CCCCC2)c2cc(OC)c(OC)c(OC)c2)cc1` (centres undefined): the selectivity ratio in data set [1] amounted to 9. In addition, the EC50 in data set [2] amounted to 5 µM. The CC50 at 72 h in data set [3] stood at 44.8 µM.

On to `COc1cc(C(C(=O)NC2CCCCC2)N(C(=O)Cc2c[nH]c3ccccc23)c2ccc(C(C)C)cc2)cc(OC)c1OC` (centres undefined), for which the selectivity ratio in data set [1] is above 19.2. For the same compound, the EC50 in data set [2] is 5.2 µM. Further, the CC50 at 72 h in data set [3] was above 100 µM.

`COc1cc(C(C(=O)NC(C)(C)C)N(C(=O)c2cc3ccccc3[nH]2)c2ccc(C(C)C)cc2)cc(OC)c1OC` (centres undefined): the selectivity ratio in data set [1] worked out at 6.2. In data set [2], the EC50 was found to be 5.9 µM. The CC50 at 72 h in data set [3] was 36.7 µM.

For `COc1ccc(C(C(=O)NC2CCCCC2)N(C(=O)Cc2c[nH]c3ccccc23)c2ccc(OC)c(OC)c2)cc1OC` (centres undefined), the selectivity ratio in data set [1] was determined as 10.5. Besides, the EC50 in data set [2] was found to be 5.3 µM. In addition, the CC50 at 72 h in data set [3] is 55.3 µM.

Take `COc1cc(C(C(=O)NC2CCCCC2)N(C(=O)Cc2c[nH]c3ccccc23)c2cccc3ccccc23)cc(OC)c1OC` (centres undefined): the selectivity ratio in data set [1] stood at 3.4. The EC50 in data set [2] was determined as 9.4 µM. Also, the CC50 at 72 h in data set [3] stood at 33.2 µM.

Consider `COc1ccc(C(C(=O)NC2CCCCC2)N(C(=O)Cc2c[nH]c3ccccc23)C2CCCCC2)cc1OC` (centres undefined), for which the EC50 in data set [2] is above 14.6 µM. Further, in data set [3], the CC50 at 72 h worked out at 14.6 µM.

Take `COc1ccc(Cn2cc(CC(=O)N(c3ccccc3)C(C(=O)NC3CCCCC3)c3ccccc3)c3ccccc32)cc1` (centres undefined): the EC50 in data set [2] is above 24.4 µM. The CC50 at 72 h in data set [3] came out at 24.4 µM.

As to `COc1ccc(CCN(C(=O)Cc2c[nH]c3ccccc23)C(C(=O)NC2CCCCC2)c2cc(OC)c(OC)c(OC)c2)cc1OC` (centres undefined), the Kd in data set [4] worked out at 3.66 µM. In addition, the selectivity ratio in data set [1] was above 18.9. The EC50 in data set [2] is 5.3 µM. In addition, in data set [3], the CC50 at 72 h is above 100 µM.

Consider `COc1ccc(C(C(=O)NC2CCCCC2)N(C(=O)Cc2c[nH]c3ccccc23)c2ccccc2)c(OC)c1OC` (centres undefined), for which, in data set [2], the EC50 was above 18.8 µM. In addition, in data set [3], the CC50 at 72 h turned out to be 18.8 µM.

By EC50 is commonly meant the midpoint of the concentration-response curve. Broadly, the CC50 is the concentration at which the toxic effect on the cells reaches its halfway point. The Kd is the concentration at which binding is half-saturated. A high value points to weaker binding.
